Assay results from ChEMBL document CHEMBL3616436, “Synthesis, cytotoxicity and antimicrobial activity of thiourea derivatives incorporating 3-(trifluoromethyl)phenyl moiety” (Eur J Med Chem, 2015).
Converted amounts (≈) assume the structure as drawn. The source made the active and inactive calls. No cut-off for these calls is given here.

Key:
[1] = system: Mycobacterium tuberculosis; assay: Antimycobacterial activity against Mycobacterium tuberculosis H37Rv ATCC 25618; type: functional
How it was run: (§1)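 Classical test-tube successive-dilution method in Youmans' modification of Proskauer and Beck liquid medium with 10% bovine serum. Inoculum came from 14-day cultures. DMSO stock was 10 mg/mL, diluted geometrically in medium. Tubes were incubated at 37 °C. Concentrations tested were 3.1, 6.2, 12.5, 25, 50 and 100 µg/ml. MIC is the minimum concentration inhibiting growth relative to compound-free tubes.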

[2] = system: Mycobacterium tuberculosis; assay: Antimycobacterial activity against drug-sensitive Mycobacterium tuberculosis Spec. 192; type: functional; how it was run: as §1
Bacillus subtilis = assay: Antimicrobial activity against Bacillus subtilis ATCC 6633 at 400 ug after 18 hrs by disc-diffusion method; type: functional; conditions: ATCC 6633, 18 h, read-out: IZ
How it was run: (§2)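 Disc diffusion on Mueller-Hinton II agar per CLSI; 9 mm paper discs loaded with 400 µg compound from DMSO solution, dried, placed on agar; growth inhibition zone diameter read after 18 h at 35°C.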

[3] = Cytotoxicity against BHK cells assessed as cell viability after 48 to 96 hrs by MTT assay; type: cell-based, Mesocricetus auratus; conditions: hamster
Staphylococcus aureus [4] = assay: Antimicrobial activity against Staphylococcus aureus ATCC 25923 at 400 ug after 18 hrs by disc-diffusion method; type: functional; conditions: ATCC 25923, 18 h, read-out: IZ; how it was run: as §2
Staphylococcus aureus [5] = assay: Antimicrobial activity against Staphylococcus aureus NCTC 4163 after 18 hrs by twofold serial microdilution method; type: functional; conditions: NCTC 4163, 18 h
Poliovirus 1 = assay: Antiviral activity against Poliovirus type 1 ATCC VR-1562 infected in African green monkey Vero 76 cells assessed as reduction of virus-plaque formation after 2 days by crystal violet staining; type: functional, organism-based; conditions: Enterovirus C, ATCC VR-1562, Vero, 48 h
Staphylococcus aureus [6] = assay: Antimicrobial activity against Staphylococcus aureus ATCC 6538 after 18 hrs by twofold serial microdilution method; type: functional; conditions: ATCC 6538, 18 h
Staphylococcus aureus [7] = assay: Antimicrobial activity against Staphylococcus aureus ATCC 29213 after 18 hrs by twofold serial microdilution method; type: functional; conditions: ATCC 29213, 18 h
Staphylococcus aureus [8] = assay: Antimicrobial activity against Staphylococcus aureus NCTC 4163 at 400 ug after 18 hrs by disc-diffusion method; type: functional; conditions: NCTC 4163, 18 h, read-out: IZ; how it was run: as §2
Micrococcus luteus [9] = assay: Antimicrobial activity against Micrococcus luteus ATCC 9341 at 400 ug after 18 hrs by disc-diffusion method; type: functional; conditions: ATCC 9341, 18 h, read-out: IZ; how it was run: as §2
Staphylococcus aureus [10] = assay: Antimicrobial activity against Staphylococcus aureus ATCC 6538 at 400 ug after 18 hrs by disc-diffusion method; type: functional; conditions: ATCC 6538, 18 h, read-out: IZ; how it was run: as §2
Enterococcus faecalis = assay: Antimicrobial activity against Enterococcus faecalis ATCC 29212 at 400 ug after 18 hrs by disc-diffusion method; type: functional; conditions: ATCC 29212, 18 h, read-out: IZ; how it was run: as §2
Vaccinia virus = assay: Antiviral activity against Human Vaccinia virus ATCC VR-1549 infected in African green monkey Vero 76 cells assessed as reduction of virus-plaque formation after 3 days by crystal violet staining; type: functional, organism-based; conditions: Orthopoxvirus vaccinia, ATCC VR-1549, Vero, 72 h
Yellow fever virus = assay: Antiviral activity against Yellow fever virus 17D infected in BHK cells assessed as protection against virus-induced cytopathogenicity after 3 to 4 days by MTT assay; type: functional, cell-based
Human alphaherpesvirus 1 = assay: Antiviral activity against Human herpesvirus 1 KOS ATCC VR-1493 infected in African green monkey Vero 76 cells assessed as reduction of virus-plaque formation after 3 days by crystal violet staining; type: functional, organism-based; conditions: Human alphaherpesvirus 1, KOS ATCC VR1493, Vero, 72 h
How it was run: (§3)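 Plaque reduction: Vero-76 at 2x10^5 cells/well grown to confluent monolayers, infected 2 h at 50–100 PFU/well; after removing unadsorbed virus, overlay of D-MEM, 1% inactivated FBS, 0.75% methylcellulose with or without serial compound dilutions; 3 days at 37°C, fixed and stained with crystal violet in 50% ethanol, plaques counted; EC50 by linear regression.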

[11] = system: Human immunodeficiency virus 1; assay: Antiviral activity against HIV1 3B infected in human MT4 cells assessed as protection against virus-induced cytopathogenicity by MTT assay; type: functional, organism-based; conditions: Human immunodeficiency virus 1, 3B
Staphylococcus aureus [12] = assay: Antimicrobial activity against Staphylococcus aureus ATCC 29213 at 400 ug after 18 hrs by disc-diffusion method; type: functional; conditions: ATCC 29213, 18 h, read-out: IZ; how it was run: as §2
[13] = system: Vesicular stomatitis virus; assay: Antiviral activity against Vesicular stomatitis virus ATCC VR 1540 infected in African green monkey Vero 76 cells assessed as reduction of virus-plaque formation after 2 days by crystal violet staining; type: functional, organism-based; conditions: ATCC VR 1540, Vero, 48 h
[14] = Antiviral activity against Bovine viral diarrhea virus 1-NADL ATCC VR-534 infected in MDBK cells assessed as protection against virus-induced cytopathogenicity after 3 to 4 days by MTT assay; type: functional, cell-based; conditions: Bovine viral diarrhea virus isolates and strains, ATCC VR-534, MDBK
How it was run: (§4)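 Cells seeded in 96-well plates (BHK 5x10^4, MDBK 3x10^4 cells/well), grown overnight to confluence, infected at m.o.i. 0.01 (BHK for Reo-1, MDBK for BVDV); serial compound dilutions in maintenance medium with 0.5% inactivated FBS added after 1 h; viability by MTT after 3–4 days at 37°C; EC50 for 50% protection by linear regression.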

[15] = Cytotoxicity against human MT4 cells; type: cell-based
Coxsackievirus B5 = assay: Antiviral activity against Human coxsackievirus B5 ATCC VR-29 infected in African green monkey Vero 76 cells assessed as reduction of virus-plaque formation after 3 days by crystal violet staining; type: functional, organism-based; conditions: Enterovirus B, ATCC VR-29, Vero, 72 h; how it was run: as §3
Staphylococcus aureus [16] = assay: Antimicrobial activity against Staphylococcus aureus ATCC 25923 after 18 hrs by twofold serial microdilution method; type: functional; conditions: ATCC 25923, 18 h
[17] = Cytotoxicity against bovine MDBK cells assessed as cell viability after 48 to 96 hrs by MTT assay; type: cell-based, Bos taurus; conditions: cattle
[18] = system: Staphylococcus epidermidis; assay: Antimicrobial activity against Staphylococcus epidermidis ATCC 35984 after 18 hrs by twofold serial microdilution method; type: functional; conditions: ATCC 35984, 18 h
[19] = system: Staphylococcus epidermidis; assay: Antimicrobial activity against Staphylococcus epidermidis ATCC 12228 after 18 hrs by twofold serial microdilution method; type: functional; conditions: ATCC 12228, 18 h
Proteus vulgaris = assay: Antimicrobial activity against Proteus vulgaris NCTC 4635 at 400 ug after 18 hrs by disc-diffusion method; type: functional; conditions: NCTC 4635, 18 h, read-out: IZ; how it was run: as §2
[20] = Cytotoxicity against African green monkey Vero 76 cells assessed as cell viability after 48 to 96 hrs by crystal violet staining; type: cell-based; conditions: chlorocebus sabaeus
Enterococcus hirae = assay: Antimicrobial activity against Enterococcus hirae ATCC 10541 at 400 ug after 18 hrs by disc-diffusion method; type: functional; how it was run: as §2
[21] = system: Mammalian orthoreovirus 1; assay: Antiviral activity against Reovirus type-1 ATCC VR-214 infected in BHK cells assessed as protection against virus-induced cytopathogenicity after 3 to 4 days by MTT assay; type: functional, cell-based; conditions: Mammalian orthoreovirus 1, ATCC VR-214, BHK; how it was run: as §4
[22] = system: Staphylococcus epidermidis; assay: Antimicrobial activity against Staphylococcus epidermidis ATCC 12228 at 400 ug after 18 hrs by disc-diffusion method; type: functional; conditions: ATCC 12228, 18 h, read-out: IZ; how it was run: as §2
Bacillus cereus = assay: Antimicrobial activity against Bacillus cereus ATCC 11778 at 400 ug after 18 hrs by disc-diffusion method; type: functional; conditions: ATCC 11778, 18 h, read-out: IZ; how it was run: as §2
[23] = system: Staphylococcus epidermidis; assay: Antimicrobial activity against Staphylococcus epidermidis ATCC 35984 at 400 ug after 18 hrs by disc-diffusion method; type: functional; conditions: ATCC 35984, 18 h, read-out: IZ; how it was run: as §2
Micrococcus luteus [24] = assay: Antimicrobial activity against Micrococcus luteus ATCC 10240 at 400 ug after 18 hrs by disc-diffusion method; type: functional; conditions: ATCC 10240, 18 h, read-out: IZ; how it was run: as §2

NNC(=O)c1ccncc1 [ISONIAZID]
MIC [1]: 6.25 µg/mL (≈ 45.6 µM)
MIC [2]: 12.5 µg/mL (≈ 91.1 µM)

Fc1ccccc1NC(=S)Nc1cccc(C(F)(F)F)c1
zone of inhibition at 400 µg/disc (Bacillus subtilis): 20 mm
CC50 [3]: 54 µM
zone of inhibition at 400 µg/disc (Staphylococcus aureus [4]): 19 mm
MIC (Staphylococcus aureus [5]): 16 µg/mL (≈ 50.9 µM)
EC50 (Poliovirus 1): > 64 µM
MIC [1]: 100 µg/mL (≈ 318 µM)
MIC (Staphylococcus aureus [6]): 16 µg/mL (≈ 50.9 µM)
MIC (Staphylococcus aureus [7]): 16 µg/mL (≈ 50.9 µM)
zone of inhibition at 400 µg/disc (Staphylococcus aureus [8]): 18 mm
zone of inhibition at 400 µg/disc (Micrococcus luteus [9]): 21 mm
zone of inhibition at 400 µg/disc (Staphylococcus aureus [10]): 21 mm
MIC [2]: 100 µg/mL (≈ 318 µM)
zone of inhibition at 400 µg/disc (Enterococcus faecalis): 13 mm
EC50 (Vaccinia virus): > 64 µM
EC50 (Yellow fever virus): > 54 µM
EC50 (Human alphaherpesvirus 1): > 64 µM
EC50 [11]: > 47 µM
zone of inhibition at 400 µg/disc (Staphylococcus aureus [12]): 19 mm
EC50 [13]: > 64 µM
EC50 [14]: > 100 µM
CC50 [15]: 47 µM
EC50 (Coxsackievirus B5): > 64 µM
MIC (Staphylococcus aureus [16]): 16 µg/mL (≈ 50.9 µM)
CC50 [17]: > 100 µM
MIC [18]: 32 µg/mL (≈ 102 µM)
MIC [19]: 16 µg/mL (≈ 50.9 µM)
zone of inhibition at 400 µg/disc (Proteus vulgaris): 11 mm
CC50 [20]: 64 µM
inhibition zone (IZ) (Enterococcus hirae): inactive
EC50 [21]: > 54 µM
zone of inhibition at 400 µg/disc [22]: 20 mm
zone of inhibition at 400 µg/disc (Bacillus cereus): 18 mm
zone of inhibition at 400 µg/disc [23]: 20 mm
zone of inhibition at 400 µg/disc (Micrococcus luteus [24]): 23 mm

COc1c(C)c2c(c(O)c1C/C=C(\C)CCC(=O)O)C(=O)OC2 [MYCOPHENOLIC ACID]
CC50 [20]: > 100 µM

C[C@@]1(O)[C@H](O)[C@@H](CO)O[C@H]1n1ccc(N)nc1=O
CC50 [3]: > 10 µM
EC50 (Poliovirus 1): 7.3 µM
EC50 (Coxsackievirus B5): 18 µM
CC50 [20]: > 100 µM
EC50 [21]: 16 µM

O=C1Nc2ccc(Cl)cc2[C@@](C#CC2CC2)(C(F)(F)F)O1 [EFAVIRENZ]
CC50 [15]: 40 µM

C[C@@]1(O)[C@H](O)[C@@H](CO)O[C@H]1n1cnc2c(=O)[nH]c(N)nc21 [2'-B-METHYL-GUANOSINE]
CC50 [3]: > 100 µM
EC50 (Yellow fever virus): 1.9 µM
EC50 [14]: 1.1 µM
CC50 [17]: > 10 µM
